From ChEMBL document CHEMBL1932986, “Synthesis and in vitro antimycobacterial activity of compounds derived from (R)- and (S)-2-amino-1-butanol - The crucial role of the configuration” (Eur J Med Chem, 2012)
Converted amounts (≈) assume the structure as drawn. The source made the active and inactive calls. The rule behind the calls is not given here.

Key:
Penicillium chrysogenum [1] = test: Antifungal activity against Penicillium chrysogenum CECT 2802 at 50 mg/ml after 72 hrs by agar diffusion test; type: functional; settings: CECT 2802, 72 h, read-out: DIZ
Summary of the method: (§1)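 Agar diffusion: yeasts grown on yeast peptone dextrose agar and fungi on potato dextrose agar. Wells are filled with […] of compound solution in DMSO at various concentrations, and the clear-zone diameter is measured. Bracketed values give the lowest concentration (mg/ml) that produces a zone >11 mm. A first screen is run at 50 mg/ml.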

Saccharomyces cerevisiae [2] = test: Antifungal activity against Saccharomyces cerevisiae ATCC 9763 assessed as concentration required to produce >11 mm of zone of inhibition after 72 hrs by agar diffusion test; type: functional; summary of the method: as §1
Staphylococcus aureus [3] = test: Antibacterial activity against Staphylococcus aureus NRRL B 313 at 50 mg/ml after 24 hrs by agar diffusion test; type: functional; settings: NRRL B 313, 24 h, read-out: DIZ
Summary of the method: (§2)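 Agar diffusion: bacteria grown 24 h at 37 °C on nutrient agar. Wells in the agar are filled with […] of compound solution in DMSO at various concentrations. The diameter of the clear zone around the application point is measured. Bracketed values give the lowest concentration (mg/ml) that produces a zone >11 mm. A first screen is run at 50 mg/ml.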

Bacillus mycoides [4] = test: Antibacterial activity against Bacillus mycoides DSMZ 274 at 50 mg/ml after 24 hrs by agar diffusion test; type: functional; settings: DSMZ 274, 24 h, read-out: DIZ
Summary of the method: (§3)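 Agar diffusion: wells in agar filled with […] DMSO solution of compound at various concentrations; diameter of clear zone around application point measured. Bacteria grown 24 h at 37 °C on nutrient agar. Compounds first screened at 50 mg/ml; those active then tested at lower concentrations. Bracketed value = lowest concentration (mg/ml) giving zone >11 mm, reported only if activity retained at ≤1.25 mg/ml.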

Bacillus subtilis [5] = test: Antibacterial activity against Bacillus subtilis ATCC 6633 assessed as concentration required to produce >11 mm of zone of inhibition after 24 hrs by agar diffusion test; type: functional; summary of the method: as §3
Micrococcus luteus [6] = test: Antibacterial activity against Sarcina lutea ATCC 9341 assessed as concentration required to produce >11 mm of zone of inhibition after 24 hrs by agar diffusion test; type: functional; summary of the method: as §3
Bacillus [7] = test: Antibacterial activity against Bacillus idosus B 241 at 2 mg/ml after 24 hrs by agar diffusion test; type: functional, organism-based; summary of the method: as §3
Escherichia coli [8] = test: Antibacterial activity against Escherichia coli ATCC 8739 at 50 mg/ml after 24 hrs by agar diffusion test; type: functional; settings: ATCC 8739, 24 h, read-out: DIZ; summary of the method: as §3
Acinetobacter johnsonii [9] = test: Antibacterial activity against Acinetobacter johnsonii ATCC 17909 at 50 mg/ml after 24 hrs by agar diffusion test; type: functional; settings: ATCC 17909, 24 h, read-out: DIZ; summary of the method: as §3
Priestia megaterium [10] = test: Antibacterial activity against Bacillus megaterium NRRL 1353895 at 2 mg/ml after 24 hrs by agar diffusion test; type: functional, organism-based; summary of the method: as §3
Candida tropicalis [11] = test: Antifungal activity against Candida tropicalis ATCC 20336 at 50 mg/ml after 72 hrs by agar diffusion test; type: functional; settings: ATCC 20336, 72 h, read-out: DIZ; summary of the method: as §1
Bacillus subtilis [12] = test: Antibacterial activity against Bacillus subtilis ATCC 6633 at 2 mg/ml after 24 hrs by agar diffusion test; type: functional, organism-based; summary of the method: as §3
Bacillus subtilis [13] = test: Antibacterial activity against Bacillus subtilis ATCC 6633 at 50 mg/ml after 24 hrs by agar diffusion test; type: functional; settings: ATCC 6633, 24 h, read-out: DIZ; summary of the method: as §3
Saccharomyces cerevisiae [14] = test: Antifungal activity against Saccharomyces cerevisiae ATCC 9763 at 2 mg/ml after 72 hrs by agar diffusion test; type: functional, organism-based; summary of the method: as §1
Bacillus [15] = test: Antibacterial activity against Bacillus idosus B 241 assessed as concentration required to produce >11 mm of zone of inhibition after 24 hrs by agar diffusion test; type: functional; summary of the method: as §3
Staphylococcus aureus [16] = test: Antibacterial activity against Staphylococcus aureus NRRL B 313 assessed as concentration required to produce >11 mm of zone of inhibition after 24 hrs by agar diffusion test; type: functional; summary of the method: as §2
Priestia megaterium [17] = test: Antibacterial activity against Bacillus megaterium NRRL 1353895 at 50 mg/ml after 24 hrs by agar diffusion test; type: functional; settings: NRRL 1353895, 24 h, read-out: DIZ; summary of the method: as §3
Acinetobacter johnsonii [18] = test: Antibacterial activity against Acinetobacter johnsonii ATCC 17909 assessed as concentration required to produce >11 mm of zone of inhibition after 24 hrs by agar diffusion test; type: functional; summary of the method: as §3
Bacillus mycoides [19] = test: Antibacterial activity against Bacillus mycoides DSMZ 274 at 2 mg/ml after 24 hrs by agar diffusion test; type: functional, organism-based; summary of the method: as §3
Micrococcus luteus [20] = test: Antibacterial activity against Micrococcus luteus ATCC 9631 at 50 mg/ml after 24 hrs by agar diffusion test; type: functional; settings: ATCC 9631, 24 h, read-out: DIZ; summary of the method: as §3
Bacillus cereus [21] = test: Antibacterial activity against Bacillus cereus ATCC 11778 at 50 mg/ml after 24 hrs by agar diffusion test; type: functional; settings: ATCC 11778, 24 h, read-out: DIZ; summary of the method: as §3
Bacillus cereus [22] = test: Antibacterial activity against Bacillus cereus ATCC 11778 assessed as concentration required to produce >11 mm of zone of inhibition after 24 hrs by agar diffusion test; type: functional; summary of the method: as §3
Candida tropicalis [23] = test: Antifungal activity against Candida tropicalis ATCC 20336 assessed as concentration required to produce >11 mm of zone of inhibition after 72 hrs by agar diffusion test; type: functional; summary of the method: as §1
Bacillus mycoides [24] = test: Antibacterial activity against Bacillus mycoides DSMZ 274 assessed as concentration required to produce >11 mm of zone of inhibition after 24 hrs by agar diffusion test; type: functional; summary of the method: as §3
[25] = test system: Mycobacterium tuberculosis; test: Antimycobacterial activity against Mycobacterium tuberculosis H37Rv after 45 days; type: functional
Summary of the method: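 Canetti proportion method. Compound in DMSO is added to Löwenstein–Jensen egg medium before coagulation (30 min, 85 °C), tested at three levels plus a lower one where needed. Tubes are inoculated with H37Rv at 10⁵ cells/ml and incubated 45 days at 37 °C. Colony counts versus drug-free control give percentage inhibition.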

Candida tropicalis [26] = test: Antifungal activity against Candida tropicalis ATCC 20336 at 2 mg/ml after 72 hrs by agar diffusion test; type: functional, organism-based; summary of the method: as §1
Staphylococcus aureus [27] = test: Antibacterial activity against Staphylococcus aureus NRRL B 313 at 2 mg/ml after 24 hrs by agar diffusion test; type: functional, organism-based; summary of the method: as §2
Micrococcus luteus [28] = test: Antibacterial activity against Micrococcus luteus ATCC 9631 at 2 mg/ml after 24 hrs by agar diffusion test; type: functional, organism-based; summary of the method: as §3
Micrococcus luteus [29] = test: Antibacterial activity against Sarcina lutea ATCC 9341 at 2 mg/ml after 24 hrs by agar diffusion test; type: functional, organism-based; summary of the method: as §3
Bacillus cereus [30] = test: Antibacterial activity against Bacillus cereus ATCC 11778 at 2 mg/ml after 24 hrs by agar diffusion test; type: functional, organism-based; summary of the method: as §3
Micrococcus luteus [31] = test: Antibacterial activity against Sarcina lutea ATCC 9341 at 50 mg/ml after 24 hrs by agar diffusion test; type: functional; settings: ATCC 9341, 24 h, read-out: DIZ; summary of the method: as §2
Acinetobacter johnsonii [32] = test: Antibacterial activity against Acinetobacter johnsonii ATCC 17909 at 2 mg/ml after 24 hrs by agar diffusion test; type: functional; summary of the method: as §3
Micrococcus luteus [33] = test: Antibacterial activity against Micrococcus luteus ATCC 9631 assessed as concentration required to produce >11 mm of zone of inhibition after 24 hrs by agar diffusion test; type: functional; summary of the method: as §3
Priestia megaterium [34] = test: Antibacterial activity against Bacillus megaterium NRRL 1353895 assessed as concentration required to produce >11 mm of zone of inhibition after 24 hrs by agar diffusion test; type: functional; summary of the method: as §3
Penicillium chrysogenum [35] = test: Antifungal activity against Penicillium chrysogenum CECT 2802 at 2 mg/ml after 72 hrs by agar diffusion test; type: functional, organism-based; summary of the method: as §1
Saccharomyces cerevisiae [36] = test: Antifungal activity against Saccharomyces cerevisiae ATCC 9763 at 50 mg/ml after 72 hrs by agar diffusion test; type: functional; settings: ATCC 9763, 72 h, read-out: DIZ; summary of the method: as §1
Escherichia coli [37] = test: Antibacterial activity against Escherichia coli ATCC 8739 at 2 mg/ml after 24 hrs by agar diffusion test; type: functional, organism-based; summary of the method: as §3
Penicillium chrysogenum [38] = test: Antifungal activity against Penicillium chrysogenum CECT 2802 assessed as concentration required to produce >11 mm of zone of inhibition after 72 hrs by agar diffusion test; type: functional; summary of the method: as §1
Bacillus [39] = test: Antibacterial activity against Bacillus idosus B 241 at 50 mg/ml after 24 hrs by agar diffusion test; type: functional; settings: B 241, 24 h, read-out: DIZ; summary of the method: as §3

`CC[C@H](CO)NCc1c2ccccc2cc2ccccc12` was tested, and the zone of inhibition at 50000 µg/mL (Penicillium chrysogenum [1]) was 16 mm, the Activity (Saccharomyces cerevisiae [2]) was 0.0125 mg/mL and the zone of inhibition at 50000 µg/mL (Staphylococcus aureus [3]) was 19 mm. It also gave a zone of inhibition at 50000 µg/mL (Bacillus mycoides [4]) of 20 mm, an Activity (Bacillus subtilis [5]) of 0.3 mg/mL and an Activity (Micrococcus luteus [6]) of 0.3 mg/mL. For the same molecule, the “diameter of the inhibition zone (DIZ)” value (Bacillus [7]) was “inactive”, the zone of inhibition at 50000 µg/mL (Escherichia coli [8]) was 12 mm and the zone of inhibition at 50000 µg/mL (Acinetobacter johnsonii [9]) was 17 mm. For the same molecule, the “diameter of the inhibition zone (DIZ)” value (Priestia megaterium [10]) was “inactive”, the zone of inhibition at 50000 µg/mL (Candida tropicalis [11]) was 31 mm and the “diameter of the inhibition zone (DIZ)” value (Bacillus subtilis [12]) was “inactive”. The zone of inhibition at 50000 µg/mL (Bacillus subtilis [13]) was 18 mm, the “diameter of the inhibition zone (DIZ)” value (Saccharomyces cerevisiae [14]) was “inactive” and the Activity (Bacillus [15]) was 1.25 mg/mL. The Activity (Staphylococcus aureus [16]) was 0.03 mg/mL, the zone of inhibition at 50000 µg/mL (Priestia megaterium [17]) was 20 mm and the Activity (Acinetobacter johnsonii [18]) was 0.6 mg/mL. For the same molecule, the “diameter of the inhibition zone (DIZ)” value (Bacillus mycoides [19]) was “inactive”, the zone of inhibition at 50000 µg/mL (Micrococcus luteus [20]) was 19 mm and the zone of inhibition at 50000 µg/mL (Bacillus cereus [21]) was 19 mm. It also gave an Activity (Bacillus cereus [22]) of 0.3 mg/mL, an Activity (Candida tropicalis [23]) of 0.0125 mg/mL and an Activity (Bacillus mycoides [24]) of 0.6 mg/mL. The MIC [25] was 17.9 µM (≈ 5 µg/mL), the “diameter of the inhibition zone (DIZ)” value (Candida tropicalis [26]) was “inactive” and the “diameter of the inhibition zone (DIZ)” value (Staphylococcus aureus [27]) was “inactive”. The “diameter of the inhibition zone (DIZ)” value (Micrococcus luteus [28]) was “inactive”, the “diameter of the inhibition zone (DIZ)” value (Micrococcus luteus [29]) was “inactive” and the “diameter of the inhibition zone (DIZ)” value (Bacillus cereus [30]) was “inactive”. The zone of inhibition at 50000 µg/mL (Micrococcus luteus [31]) was 18 mm, the “diameter of the inhibition zone (DIZ)” value (Acinetobacter johnsonii [32]) was “inactive” and the Activity (Micrococcus luteus [33]) was 0.3 mg/mL. For the same molecule, the Activity (Priestia megaterium [34]) was 0.6 mg/mL, the “diameter of the inhibition zone (DIZ)” value (Penicillium chrysogenum [35]) was “inactive” and the zone of inhibition at 50000 µg/mL (Saccharomyces cerevisiae [36]) was 32 mm. For the same molecule, the “diameter of the inhibition zone (DIZ)” value (Escherichia coli [37]) was “inactive”, the Activity (Penicillium chrysogenum [38]) was 0.06 mg/mL and the zone of inhibition at 50000 µg/mL (Bacillus [39]) was 19 mm.
